One block for each compound: values may come before it. Calls of active or inactive are those of the source. The calls are words filed in the database; no cut-off is given here.
Legend:
[1] = test system: Rattus norvegicus; assay: Antiinflammatory activity in DNBS-induced Sprague-Dawley rat colitis model assessed as reduction in DNBS-induced increase in spleen weight at 0.25 umol/kg, ip for 7 days administered 1 day before colitis induction; format: functional, organism-based
Procedure, shortened: (§1)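 Colitis was induced in male Sprague-Dawley rats (250-300 g) by intrarectal DNBS, 15 mg in 0.25 mL 50% ethanol, under isoflurane. Drug was given ip daily for 7 days from 1 day before induction; six rats per group; vehicle controls. Spleen was weighed at assessment 6 days after DNBS and expressed as % increase, as an index of systemic inflammation.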

[2] = test system: Rattus norvegicus; assay: Antiinflammatory activity in DNBS-induced Sprague-Dawley rat colitis model assessed as reduction in DNBS-induced macroscopic damage in colon at 0.25 umol/kg, ip for 7 days administered 1 day before colitis induction; format: functional, organism-based
Procedure, shortened: (§2)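 DNBS colitis was induced in male Sprague-Dawley rats (250-300 g): 15 mg in 0.25 mL 50% ethanol given intrarectally. Dosing was ip for 7 days, beginning 1 day before DNBS; n=6 per group; vehicle controls. Six days after DNBS, the whole colon was scored for macroscopic damage by two observers blinded to treatment.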

[3] = test system: Rattus norvegicus; assay: Antiinflammatory activity in DNBS-induced Sprague-Dawley rat colitis model assessed as reduction in DNBS-induced increase in colonic tissue malondialdehyde level at 0.25 umol/kg, ip for 7 days administered 1 day before colitis induction; format: functional, organism-based
Procedure, shortened: (§3)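 Rats (male Sprague-Dawley) received intrarectal DNBS (15 mg in 50% ethanol), with ip dosing for 7 days from 1 day before; n=6 per group. Colon was taken at day 6, homogenized in cold 20 mmol/L Tris-HCl, pH 7.4, and spun 1500g for 10 min at 4 °C. MDA was measured by colorimetric kit and expressed as µmol per mg tissue.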

[4] = test system: Rattus norvegicus; assay: Antiinflammatory activity in DNBS-induced Sprague-Dawley rat colitis model assessed as reduction in DNBS-induced increase in colonic tissue malondialdehyde level at 5 to 45 umol/kg, ip for 7 days administered 1 day before colitis induction; format: functional, organism-based; procedure, shortened: as §3
[5] = test system: Rattus norvegicus; assay: Antiinflammatory activity in DNBS-induced Sprague-Dawley rat colitis model assessed as reduction in DNBS-induced increase in colonic tissue TNFalpha level at 0.25 umol/kg, ip for 7 days administered 1 day before colitis induction; format: functional, organism-based
Procedure, shortened: (§4)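 In male Sprague-Dawley rats with intrarectal DNBS colitis (15 mg in 50% ethanol), dosing was ip for 7 days from 1 day before induction; six per group. Colon samples from day 6 were stored at -80 °C, homogenized at 4 °C in PBS, pH 7.2 (0.3 mL/100 mg), and centrifuged at 13400g for 20 min. TNF-α was measured by ELISA and expressed as pg/mg tissue.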

[6] = species: Bos taurus; assay: Inhibition of bovine spleen adenosine deaminase type 9 at <= 10 uM by spectrophotometry
Procedure, shortened: (§5)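 Bovine spleen ADA type IX (0.3 nM) with 50 µM adenosine in 50 mM potassium phosphate, pH 7.2, at 30 °C. Deamination read as the A262 change over 2 min, against a substrate-free blank. DMSO ≤4% final. Screened at 10^-5 M; actives retested at 10-5 to 10-11 M in triplicate. IC50 taken by linear regression of log concentration-response, then converted to Ki by Cheng-Prusoff.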

[7] = Inhibition of bovine spleen adenosine deaminase type 9 by spectrophotometry; design: species or system Bos taurus; procedure, shortened: as §5
[8] = test system: Rattus norvegicus; assay: Antiinflammatory activity in DNBS-induced Sprague-Dawley rat colitis model assessed as body weight gain at 45 umol/kg, ip for 7 days administered 1 day before colitis induction; format: functional
Procedure, shortened: (§6)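 Male Sprague-Dawley rats (250-300 g) under brief isoflurane received 15 mg DNBS in 0.25 mL 50% ethanol intrarectally, 8 cm proximal to anus. Drug was given ip for 7 days starting 1 day before DNBS; controls received vehicle; n=6 per group. Body weight was recorded daily from the start of dosing, and the change was taken at day 6 after DNBS.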

[9] = test system: Rattus norvegicus; assay: Antiinflammatory activity in DNBS-induced Sprague-Dawley rat colitis model assessed as body weight loss at 5 umol/kg, ip for 7 days administered 1 day before colitis induction; format: functional; procedure, shortened: as §6
[10] = test system: Rattus norvegicus; assay: Antiinflammatory activity in DNBS-induced Sprague-Dawley rat colitis model assessed as body weight loss at 15 umol/kg, ip for 7 days administered 1 day before colitis induction; format: functional; procedure, shortened: as §6
[11] = test system: Rattus norvegicus; assay: Antiinflammatory activity in DNBS-induced Sprague-Dawley rat colitis model assessed as DNBS-induced increase in spleen weight at 45 umol/kg, ip for 7 days administered 1 day before colitis induction; format: functional; procedure, shortened: as §1
[12] = test system: Rattus norvegicus; assay: Antiinflammatory activity in DNBS-induced Sprague-Dawley rat colitis model assessed as DNBS-induced increase in spleen weight at 5 umol/kg, ip for 7 days administered 1 day before colitis induction; format: functional; procedure, shortened: as §1
[13] = test system: Rattus norvegicus; assay: Antiinflammatory activity in DNBS-induced Sprague-Dawley rat colitis model assessed as DNBS-induced increase in spleen weight at 15 umol/kg, ip for 7 days administered 1 day before colitis induction; format: functional; procedure, shortened: as §1
[14] = test system: Rattus norvegicus; assay: Antiinflammatory activity in ip dosed Sprague-Dawley rat colitis model assessed as reduction in DNBS-induced increase in spleen weight administered for 7 days 1 day before colitis induction; format: functional, organism-based; procedure, shortened: as §1
[15] = test system: Rattus norvegicus; assay: Antiinflammatory activity in DNBS-induced Sprague-Dawley rat colitis model assessed as DNBS-induced macroscopic damage in colon at 45 umol/kg, ip for 7 days administered 1 day before colitis induction; format: functional; procedure, shortened: as §2
[16] = test system: Rattus norvegicus; assay: Antiinflammatory activity in DNBS-induced Sprague-Dawley rat colitis model assessed as DNBS-induced macroscopic damage in colon at 15 umol/kg, ip for 7 days administered 1 day before colitis induction; format: functional; procedure, shortened: as §2
[17] = test system: Rattus norvegicus; assay: Antiinflammatory activity in DNBS-induced Sprague-Dawley rat colitis model assessed as DNBS-induced macroscopic damage in colon at 5 umol/kg, ip for 7 days administered 1 day before colitis induction; format: functional; procedure, shortened: as §2
[18] = test system: Rattus norvegicus; assay: Antiinflammatory activity in DNBS-induced Sprague-Dawley rat colitis model assessed as DNBS-induced increase in colonic tissue TNFalpha level at 45 umol/kg, ip for 7 days administered 1 day before colitis induction; format: functional; procedure, shortened: as §4
[19] = test system: Rattus norvegicus; assay: Antiinflammatory activity in ip dosed Sprague-Dawley rat colitis model assessed as reduction in DNBS-induced decrease in body weight administered for 7 days 1 day before colitis induction; format: functional, organism-based; procedure, shortened: as §6
[20] = test system: Rattus norvegicus; assay: Antiinflammatory activity in ip dosed Sprague-Dawley rat colitis model assessed as reduction in DNBS-induced macroscopic damage in colon administered for 7 days 1 day before colitis induction; format: functional, organism-based; procedure, shortened: as §2
[21] = test system: Rattus norvegicus; assay: Antiinflammatory activity in ip dosed Sprague-Dawley rat colitis model assessed as reduction in DNBS-induced increase in colonic tissue malondialdehyde level administered for 7 days 1 day before colitis induction; format: functional, organism-based; procedure, shortened: as §3
[22] = test system: Rattus norvegicus; assay: Antiinflammatory activity in ip dosed Sprague-Dawley rat colitis model assessed as reduction in DNBS-induced increase in colonic tissue TNFalpha level administered for 7 days 1 day before colitis induction; format: functional, organism-based; procedure, shortened: as §4
[23] = test system: Rattus norvegicus; assay: Toxicity in Sprague-Dawley rat assessed as behavioral changes at 5 to 45 umol/kg, ip for 7days; format: organism-based; settings: in vivo, 168 h
[24] = test system: Rattus norvegicus; assay: Toxicity in Sprague-Dawley rat assessed as variation in body weight at 5 to 45 umol/kg, ip for 7days; format: organism-based; settings: in vivo, 168 h
[25] = test system: Rattus norvegicus; assay: Toxicity in Sprague-Dawley rat assessed as variation in food intake at 5 to 45 umol/kg, ip for 7days; format: organism-based; settings: in vivo, 168 h
[26] = test system: Rattus norvegicus; assay: Toxicity in Sprague-Dawley rat assessed as mortality at 5 to 45 umol/kg, ip for 7days; format: organism-based; settings: in vivo, 168 h

SMILES: C[C@@H]1C[C@H]2[C@@H]3CCC4=CC(=O)C=C[C@]4(C)[C@@]3(F)[C@@H](O)C[C@]2(C)[C@@]1(O)C(=O)CO
Activity [1]: Active | Activity [2]: Active | Activity [3]: Active | Activity [4]: Active | Activity [5]: Active

SMILES: CCCCCCCCCn1cc2c(=O)[nH]cnc2n1
Activity [6]: inactive

SMILES: O=C(Nc1ccc(Cn2cc3c(=O)[nH]cnc3n2)cc1)Nc1ccc(C(F)(F)F)cc1
Activity [8]: 2.3 g | Activity [9]: 16.5 g | Activity [10]: 10.4 g | Activity [11]: 10.1% | Activity [12]: 23.8% | Activity [13]: 18.9% | Activity [14]: Dose-dependent effect | Ki [7]: 0.16 nM | Activity [15]: 4.3 | Activity [16]: 5.6 | Activity [17]: 6.9 | Activity [3]: Active | Activity [4]: Active | Activity [18]: 5.8 pg/mg | Activity [19]: Dose-dependent effect | Activity [20]: Dose-dependent effect | Activity [21]: Dose-dependent effect | Activity [22]: Dose-dependent effect | Activity [23]: Non-toxic | Activity [24]: Non-toxic | Activity [25]: Non-toxic | Activity [26]: Non-toxic

SMILES: CCCCCCCCCCn1cc2c(=O)[nH]cnc2n1
Activity [6]: inactive

SMILES: CCCCCCCCCCCn1cc2c(=O)[nH]cnc2n1
Activity [6]: inactive

SMILES: O=C(Nc1ccc(Cc2ccccc2)cc1)Nc1ccc(Cn2cc3c(=O)[nH]cnc3n2)cc1
Ki [7]: 186 nM

SMILES: O=C(Nc1ccc(Cn2cc3c(=O)[nH]cnc3n2)cc1)Nc1ccc(OCc2ccccc2)cc1
Ki [7]: 108 nM

Now from value to compound:

Ki [7]: 2.42 nM
SMILES: O=C(Nc1ccccc1)Nc1ccc(Cn2cc3c(=O)[nH]cnc3n2)cc1

Ki [7]: 0.96 nM
SMILES: O=C(Nc1ccc(Cn2cc3c(=O)[nH]cnc3n2)cc1)c1ccc(F)cc1

Ki [7]: 85.7 nM
SMILES: O=C(NCc1ccccc1)Nc1ccc(Cn2cc3c(=O)[nH]cnc3n2)cc1

Ki [7]: 2.01 nM
SMILES: CN(C)c1ccc(NC(=O)Nc2ccc(Cn3cc4c(=O)[nH]cnc4n3)cc2)cc1

Ki [7]: 1.14 nM
SMILES: CCCCCC[C@H]([C@H](C)O)n1cnc2c(N)ncnc21 [(+)-EHNA]

Ki [7]: 28.3 nM
SMILES: COc1ccc(NC(=O)Nc2ccc(Cn3cc4c(=O)[nH]cnc4n3)cc2)cc1

Ki [7]: 1.15 nM
SMILES: O=C(Nc1ccc(F)cc1)Nc1ccc(Cn2cc3c(=O)[nH]cnc3n2)cc1

Ki [7]: 15.6 nM
SMILES: COc1ccc(C(=O)Nc2ccc(Cn3cc4c(=O)[nH]cnc4n3)cc2)cc1

Ki [7]: 47.9 nM
SMILES: O=C(Cc1ccccc1)Nc1ccc(Cn2cc3c(=O)[nH]cnc3n2)cc1

Ki [7]: 12.7 nM
SMILES: O=C(Nc1ccc(Cn2cc3c(=O)[nH]cnc3n2)cc1)c1ccccc1

Ki [7]: 0.51 nM
SMILES: O=C(Nc1ccc(Cn2cc3c(=O)[nH]cnc3n2)cc1)c1ccc(C(F)(F)F)cc1

Source: ChEMBL document CHEMBL1152769, “Exploiting the pyrazolo[3,4-d]pyrimidin-4-one ring system as a useful template to obtain potent adenosine deaminase inhibitors” (J Med Chem, 2009)
